Experimental data pooled from the literature.
Lines come from different studies, so protocols differ.
Target: Mitogen-activated protein kinase kinase kinase kinase 4 (MAP4K4, Homo sapiens, UniProt O95819)

Cc1cc(O)c(-c2ccc([C@@H](C)CN(C)C)cc2)c2c1[nH]c(=O)c1sccc12
inhibition (enzyme activity, inhibitor; 0.1 µM): -4%

C=CC(=O)N1CCC([C@@H]2CCNc3c(C(N)=O)c(-c4ccc(Oc5ccccc5)cc4)nn32)CC1
inhibition (enzyme activity, inhibitor; 1 µM): 23%

COc1ccc2[nH]c3c4[nH]c5ccc(OC)cc5c4c4c(c3c2c1)C(=O)NC4=O
remaining binding (binding, competition with immobilised ligand; 1 µM): 2.7%

COc1ccc2oc(-c3ccc4nc(N)oc4c3)c/c(=N\c3ccccc3NC(=O)CCN)c2c1
remaining binding (binding; 1 µM): 96%

C#Cc1cc(-c2cc(Nc3nc(N[C@@H](C)c4ccc(F)cn4)ncc3Cl)n[nH]2)ccc1C=O
inhibition (enzyme activity, inhibitor; 0.2 µM): 11.9%

CCCCC(=O)Nc1ccc(-c2ccc3ncn(CCC)c(=O)c3c2)cn1
remaining binding (binding, competition with immobilised ligand; 0.5 µM): 100%

CC(C)S(=O)(=O)c1ccc2nccc(Nc3ccc4sc(C5CCCC5)nc4c3)c2c1
activity vs control (enzyme activity, inhibitor; 1 µM): 110%

C=CC(=O)N1CCC[C@@H](n2nc(-c3ccc(Oc4ccccc4)cc3)c3c(N)ncnc32)C1
inhibition (enzyme activity, inhibitor; 1 µM): 4%

C[C@H]1CC[C@H](n2c3cnccc3c3cnc(Nc4ccc5c(n4)CCN(C(=O)CO)C5)nc32)CC1
remaining binding (binding, competition with immobilised ligand; 1 µM): 100%

C1=C/COCc2cc(ccc2OCCN2CCCC2)Nc2nccc(n2)-c2cccc(c2)COC/1
remaining binding (binding; 0.1 µM): 55%
